# Yeast growth tox: yeast growth toxicity, wild-type and mutant, primary screen, cytotoxicity control for eIF2B function restoration project, wild-type and eIF2Bepsilon R284H mutant, A595. growth inhibition, % at 25 µM (by protocol). 30,000 compounds, 0.3% hits. S. cerevisiae wild-type growth, A595 turbidity, 16 h;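 active = mutant and wild-type yeast strains alike exhibit over 30% growth inhibition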
#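 Test system: Wild-type and eIF2Bepsilon-R284H mutant S. cerevisiae, screened separately | Dosing: Single 25 µM compound dose in 0.2% DMSO | Schedule: 16 h compound exposure during growth at 30 °C | Detection: A595 turbidity | Evaluation: Growth inhibition (%) versus cell controls and blanks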
# Yeast eIF2B: GCN4-lacZ reporter reduction in eIF2B-epsilon mutant yeast, primary screen, S. cerevisiae, eIF2B-epsilon R284H, Beta-Glo luminescence; inhibition, % at 25 µM (by protocol); 27,000 compounds, 0.91% hits;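 active = mutant luminescence inhibited past about 50% while wild type luminescence and mutant growth stay under set limits, limit read from the data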
#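 material = yeast eIF2B-epsilon R284H mutant carrying GCN4–beta-galactosidase fusion | schedule = 16 h growth with compound at 30 °C, 90 min Beta-Glo step | measured by = luminescence and A595 | compound dosing = one concentration, 25 µM, 0.25% DMSO | read-out basis = % inhibition of reporter signal and growth versus controls | buffer or medium = YPD medium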
# Hits are given with their value; 0 = inactive; - = no result given. Most compounds without a hit are left out; they make up all but 1% or so of the library.
SMILES,Yeast growth tox,Yeast eIF2B
COc1cccc(Oc2cn[nH]c2-c2ccc(OC)cc2O)c1,0,66
CC(C)(C)SCCNC(=O)c1ccc(Cl)c(S(=O)(=O)N2CCOCC2)c1,0,51.9
O=C(OCCN=C1NS(=O)(=O)c2ccccc21)C1CC(=O)N(c2ccc3ccccc3c2)C1 (stereo unspecified),0,0
COCC(=O)Nc1cc(OC)c(Cl)cc1OC,0,55
Cc1ccc2c(CN3CCN(Cc4ccc5c(c4)OCO5)CC3)cc(=O)oc2c1C,0,0
O=C(Nc1nc2c(c(=O)[nH]1)CCCC2)C1CC1,0,0
N#Cc1c(/N=C/c2cccs2)sc2c1CCC2,0,0
O=C(OCn1ncc(Br)c(Br)c1=O)c1c(F)cccc1F,81.6,-
COCCOC(=O)CC1=NC(=O)CS1,0,0
O=C(c1cncc(Br)c1)N1CCc2ccccc2C1,0,0
CN1CCc2nc(SCC(=O)Nc3ccc(Cl)cc3)c(C#N)cc2C1,0,62
Nc1nnc(SC2CC(=O)N(c3ccccc3)C2=O)s1 (stereo unspecified),62,0
CC(=O)c1ccc(NC(=O)c2noc3c2CCCCC3)cc1,0,69.4
Cc1cc(OC(=O)CNC(=O)OC(C)(C)C)c2c(C)cc(=O)oc2c1,0,-
CC(CC1C(C#N)=C(N)SC(N)=C1C#N)c1ccccc1 (stereo unspecified),0,0
CN(C)c1nc(N(C)C)nc(N(C#N)CCOc2ccccc2)n1,-,50
O=c1c2ccccc2c(C=NCCc2ccccc2)c(O)n1Cc1ccccc1,0,0
O=C1NC2(CCCCCC2)Cc2ccccc21,0,0
O=C(Nc1ccccc1C(=O)NC1CCCCC1)c1ccco1,0,0
CC1(C)NC(=O)N(CCOCCOc2cccc(Oc3ccccc3)c2)C1=O,0,0
Fc1ccc(CSc2nncn2NCc2ccc3c(c2)OCO3)cc1,0,0
CCc1nc2scc(-c3cccs3)c2c(=O)o1,0,0
CCOC(=O)c1ccc(Nc2nc(C)cc(=O)[nH]2)cc1,0,0
CCOC(=O)C1CCCN(c2nc(C)nc3c2oc2ccccc23)C1 (stereo unspecified),0,0
Cc1cc(C)c(NC(=O)CSc2nnc(Cc3cccn3C)n2-c2ccc(F)cc2)c(C)c1,0,60
SMILES,Yeast growth tox,Yeast eIF2B
C=CCOc1ccc(CNc2nn[nH]n2)cc1,0,0
COc1ccc(S(=O)(=O)N2CCCCC2C(=O)O)cc1OC (stereo unspecified),0,50.1
CCCCCCn1c(CN2CCN(C(=O)OCC)CC2)nc2c1c(=O)n(C)c(=O)n2C,0,0
C=CCn1c(CNC(=O)c2cccs2)nnc1SCC(=O)Nc1ccc(C(=O)O)cc1,0,0
CCOC(=O)C1CCCN(C(=O)c2cc3c(C)nc4ccccc4c3o2)C1 (stereo unspecified),0,65
N#Cc1c(/N=C/c2cc(Br)cs2)sc2c1CCC2,0,60.1
COc1ccc(/C(N)=N/OC(=O)c2cccc([N+](=O)[O-])c2)cc1,0,0
CCC1(CC)Cc2ccccc2C(CC(=O)N2CCOCC2)=N1,0,-
O=C(Nc1nnc(COc2ccc(Cl)cc2)s1)c1cccs1,0,50.3
O=C(Nc1ccc2c(c1)OCO2)c1noc2c1CCCCC2,0,0
CC(C)OC(=O)CCc1nc2ccccc2[nH]c1=O,0,61
Cn1c(=O)c(=O)n(C)c2cc(S(=O)(=O)N3CCCCCC3)ccc21,0,57.6
COc1ccc(OC)c(NC(=O)Cn2cc(C#N)c3cc(Br)ccc32)c1,0,0
Cc1cc(N2C(=O)CC(N3CCN(C(c4ccccc4)c4ccccc4)CC3)C2=O)no1 (stereo unspecified),-,0
CCc1nnc(NC(=O)CCC(=O)N2CCN(c3ccccn3)CC2)s1,0,0
CCOC(=O)c1c(NC(=O)c2c(Br)cnn2CC)sc(C)c1C,0,0
Cc1cc(C)c2c(n1)sc1c(=O)n(Cc3ccccc3Cl)nnc12,0,0
CC(=O)C1=C(C)NC(C)=C(C(C)=O)C1c1ccc(-c2ccccc2Cl)o1,0,0
O=C1CC(O)(C(F)(F)F)Oc2c1ccc1ccccc21 (stereo unspecified),0,0
Cc1ccc(C(C(=O)NC2CCCCC2)N(Cc2cccnc2)C(=O)C2COc3ccccc3O2)o1 (stereo unspecified),0,0
N/C(Cc1ccc([N+](=O)[O-])cc1)=N\OC(=O)c1ccc([N+](=O)[O-])cc1,0,0
COc1cc(NC(=O)c2ccccc2)c(OC)cc1Cl,0,0
O=C(Nc1ccccn1)C(=O)N1CCCCC1,0,0
Nn1c(COc2cccc(Br)c2)nnc1SCC(=O)N1CCc2ccccc2C1,0,50.5
Cc1ccc(Nc2cc(C)nn2-c2nc(C)cc(=O)[nH]2)cc1,78.3,0
COc1ccc(N/N=C(/N=Nc2nc(C)cc(=O)[nH]2)c2ccccc2)cc1,0,0
